The values below come from the RNAGym collection of RNA variant scans (doi:10.1126/science.aae0568).

The labels stand for the following.
B1: tRNA (parent)
chain: GUUCCGUUGGCGUAAUGGUAACGCGUCUCCCUCCUAAGGAGAAGACUGCGGGUUCGAGUCCCGUACGGAACG

Variants at the floor of the assay were thinned out.

Variants of B1 are the subject of this data set. Briefly: yeast fitness relative to wild type (ratio to wild type); higher = fitter; tRNA-Arg(CCU), competitive growth, 37 C, YPD. In a few lines:
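A pool of Saccharomyces cerevisiae strains, each with a tRNA-Arg(CCU) gene variant at the native genomic locus, was competed in YPD at 37°C for 24 hours across six parallel replicates. The variants had been chemically synthesised at a 3% per-site mutation rate over 69 sites, and gene amplicons before and after competition were read by 100-nucleotide paired-end sequencing. Darwinian fitness relative to wild type rested on changes in genotype frequencies. Genotypes required ≥ 100 starting reads, and estimates < 0.5 were set to 0.5.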
For the variant U3C C11A G25A C46G A57U, the yeast fitness is 0.504.
Consider G9A C62U A70U, for which the yeast fitness was found to be 0.68.
In the case of G48C G50A G67A it was at most 0.5; in that of A37C G50C, 0.551; in that of G9C G23C C29U A36C C49G, at most 0.5.
Consider U7A G52A A69C, for which the yeast fitness is at most 0.5.
In the case of G51U A70G it was 0.707; in that of U35C G52C G67C, 0.533.
As to G10C C24G G50A, the yeast fitness was at most 0.5.
Regarding C4G C22G C29A, the yeast fitness is at most 0.5.
The value for G25C G50C G56A G58A was at most 0.5.
Turning to C55G C62G, the yeast fitness amounted to 0.602.
In the case of G9C G17A C66U, the yeast fitness is at most 0.5.
G12C C29G C46G G51A G52A: the yeast fitness was at most 0.5.
The value for U32C A40U C55G was 0.703; that for G18A G44C was 0.767; that for A20G G23C G50A was at most 0.5.
The value for G10A C30U C46A was 0.695; that for C22U A57C was 0.661.
The value for C11A A36G G56C was at most 0.5; that for A14G C24G C31U C55A was 0.552.
For the variant U28C A43G, the yeast fitness stood at 0.976.
As for A21C C27U C61G, the yeast fitness was 0.534.
In the case of C30U U54A G68C it was at most 0.5; in that of C4G A45U G48C C49G, at most 0.5.
In the case of C5U G44C C61U it was 0.702; in that of C5G G6A G50C, 0.608.
For the variant A42G C61A C66A, the yeast fitness was at most 0.5.
In the case of C24U C27U A40G it was 0.563; in that of U3C C11U G17C C22A C24G U28C C33A, at most 0.5; in that of C24G U28G C46G G67U, at most 0.5.
Turning to C5U G12C A69U, the yeast fitness amounted to 0.62.
On to A57G C62U G67A, for which the yeast fitness is at most 0.5.
The value for G6A C29A A37U G67C was at most 0.5; that for C4G A14C G25C A45U U47A A57U was at most 0.5.
The value for C11U A40U C46U was 0.637.
The value for U47C G67U was 0.86; that for U13C A36U C62U G63C A70C was at most 0.5.
As to C49G G58A, the yeast fitness came to 0.844.
The value for U53A G56A A65U was at most 0.5; that for G6A C24U C61G C62U C66U A69U was at most 0.5; that for C4G C31A was 0.817.
In the case of U16A C30G G44C A65C it was at most 0.5; in that of A14U C29U U32G A57U, at most 0.5.
In the case of U2C G38A it was 0.901.
As for A14G G41C, the yeast fitness was 0.917.
For the variant A37G A42U C62A A65C, the yeast fitness was at most 0.5.
In the case of U64C A69C it was 0.983; in that of A20U C24U A43G U59A, at most 0.5.
In the case of G50A C61U, the yeast fitness is 0.863.
The value for C11U G17A G48A G51C C60A U64C was 0.623; that for C49G C60U was 0.692.
The value for C4U G18C A20C G39A was at most 0.5; that for G10A U16C U35C A40U was at most 0.5; that for U2G G6A G23A C29G C55A was 0.508.
The value for A57U A65U G68C was at most 0.5.
In the case of U2C C55A A57C G67C G68A, the yeast fitness was 0.575.
In the case of C22U G38A G68A it was 0.584; in that of C22G C29U, 0.838.
In the case of C22G U32C A37G it was 0.559; in that of G10A G17A C61A C62U A65U A69C, at most 0.5.
In the case of U3A G18A C22U it was at most 0.5; in that of G6A A15G A65U, 0.607.
Turning to U3G U8A C31A C49A, the yeast fitness was at most 0.5.
Turning to G6A C29A U32C A42U G67A, the yeast fitness is at most 0.5.
On to G6A G17C G18C A45G G58A, for which the yeast fitness was at most 0.5.
A21C C24U U32A G41A C62G: the yeast fitness was at most 0.5.
In the case of U13G C24A C46G G52A it was at most 0.5; in that of C29G A36G A65C, at most 0.5.
The value for U8C C11U C34G was at most 0.5; that for U8G A45C was 0.537.
Regarding G44C C66U A70C, the yeast fitness stood at 0.88.
For the variant C22U G25A C31A, the yeast fitness is 0.728.
In the case of A21U G50A C62G it was 0.601; in that of G25A U26G, 0.805.
For the variant A42U A43G, the yeast fitness worked out at 0.88.
As to C5A C22U, the yeast fitness is 0.79.
The value for C29A G41A A43C A69C was at most 0.5; that for A15C G68C was 0.633.
U26A U64A: the yeast fitness was 0.788.
The value for U2C U3A C31G U35A was at most 0.5; that for G10C A43C C49U was at most 0.5; that for G10A A36U G38A A65C was at most 0.5.
The value for C27U A45C was 0.947; that for U19C A20G A37G was at most 0.5; that for U19A A21U was 0.854.
The value for A36U G39A A45G G63U was 0.535; that for C11U U26A A36U A65U was at most 0.5; that for U2C A14G U47G was 0.593.
As for C4A U26C, the yeast fitness turned out to be 0.972.
On to C34A A42U G68A, for which the yeast fitness was at most 0.5.
With C29A C33G A70G, the yeast fitness was at most 0.5.
In the case of U3A C27U G67U it was 0.606; in that of U8C A42U C62U A65C, 0.534.
In the case of C5G C33G A40U it was at most 0.5.
Consider U3C C27G C33A C66G G67C, for which the yeast fitness was at most 0.5.
As for G10U C24G A45G, the yeast fitness was at most 0.5.
With U19C C29A A37G, the yeast fitness was at most 0.5.
With C49A U64G A69C, the yeast fitness came to 0.592.
Turning to G23A A42G C61U, the yeast fitness is at most 0.5.
The value for G6A A21G G23A G58C was at most 0.5; that for U7G G63A G67C was at most 0.5; that for G6C U35C U59C was at most 0.5.
In the case of U47A C55A G68A, the yeast fitness is 0.532.
Regarding A21U C27U C34A, the yeast fitness was 0.774.
In the case of G9A C11U A15C A20G G48A C60G, the yeast fitness is 0.662.
The value for G23A C29G G52C was at most 0.5; that for U2A C4U U8G C55G was 0.513; that for A42C A57C was 0.62.
In the case of C11A G25C C29U A65U, the yeast fitness was at most 0.5.
Turning to A20C C34A A37G C62U C66U, the yeast fitness is 0.554.
In the case of C4A C33A it was 0.705.
In the case of C11U C22A C31U G68C it was at most 0.5; in that of G39C C49G A65U, at most 0.5; in that of C4G A15U C33A G52C C55G, at most 0.5.
In the case of U3C U8A G25A A45G it was 0.578.
U7A C30A: the yeast fitness turned out to be 0.669.
The value for G23C G68A A69U was at most 0.5.
As for G12C C27G G58A, the yeast fitness was at most 0.5.
As for A14C C24A, the yeast fitness is at most 0.5.
In the case of G12A U32C A40C G51A it was at most 0.5.
For C24A U47G G68A, the yeast fitness was at most 0.5.
Regarding U2G C27U C46U G68C, the yeast fitness turned out to be 0.763.
In the case of A14G C29G A42C it was at most 0.5; in that of C31G U47G, 0.667; in that of A14U A45U G68C, at most 0.5.
In the case of U16C G18A C24G A45U it was at most 0.5; in that of C22U C29A U47C G68A A69C, at most 0.5; in that of A21U A36G A43U, 0.729.
Take C27U C31U C60G: the yeast fitness came out at 0.581.
The value for C11U A57U A69U was 0.613; that for C4U C27A was 0.737; that for U7A U19A A69C was 0.502.
In the case of A15G U19A U28A C55A A65U it was at most 0.5; in that of C55G A70U, 0.653.
For A21U C34G, the yeast fitness was found to be 0.597.
Take A15U C31U G67A: the yeast fitness was determined as 0.565.
U8C A15C U32C A69C: the yeast fitness is at most 0.5.
In the case of G25C U53C A65C it was 0.697.
The value for C4U A14G C46G was 0.659; that for A14U G17C U53G was 0.603.
The value for G10C U26A C33U U53C A70C was 0.724; that for G6C A20C A40G A42U C60G was at most 0.5; that for C4U G12A A40U A69C was 0.56.
Take C5G A36G G44C: the yeast fitness came out at 0.672.
In the case of G48A C66A G68U A70C, the yeast fitness is at most 0.5.
In the case of C5A A20G A40G C49U it was at most 0.5.
As to U2C C4U G25C C29U C66A, the yeast fitness was at most 0.5.
In the case of U2G C11G G12C C49U, the yeast fitness is at most 0.5.
The value for A37U A42G was 0.588; that for G6A C30U G51C was at most 0.5.
On to C11U U13A C46G C62G, for which the yeast fitness was at most 0.5.
Take G18C C22A U32C A45C C46U A65C: the yeast fitness is at most 0.5.
For the variant C5U U32A C34A A65C, the yeast fitness was at most 0.5.
As to U2C C4U C62U, the yeast fitness was 0.698.
The value for C11U A14C A40C G44C C55G was at most 0.5; that for C34A G52A C61G G63A was at most 0.5; that for U26C U32C was 0.874.
Turning to A15U U35A G50C A65C, the yeast fitness was at most 0.5.
With U7G U54C C55G, the yeast fitness is at most 0.5.
As for C30U C34G G39A C49G C61U, the yeast fitness is at most 0.5.
Consider U28A U64G, for which the yeast fitness turned out to be 0.709.
In the case of A20C A21G G67C it was 0.712; in that of A14C G68U, 0.583; in that of G18A A42G, 0.692.
The value for U16A U32C A42U was 0.637.
In the case of U2A G9A A37G G58A it was at most 0.5.
